Measured values: ChEMBL document CHEMBL1250442, “Inhibiting gene expression at transcription start sites in chromosomal DNA with antigene RNAs” (Nat Chem Biol, 2005)
Active and inactive are the calls of the source. The calls are words filed in the database; no cut-off is given here.

Assays:
T47D [1] = assay: Effect of DNA methylation at (-167) CpG site near androgen receptor transcription start site (-13) in human T47D cells by sodium bisulfite sequencing analysis; format: functional, cell-based
Outline: (§1)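 T47D cells (RPMI-1640, 10% FBS, NEAA, insulin; 37 °C, 5% CO2) transfected with agRNA duplexes via Oligofectamine, medium changed at 24 h. Genomic DNA bisulphite-treated, regions around AR and hPR-B start sites PCR-amplified (HotStarTaq, 100 ng treated DNA), gel-purified, TOPO TA cloned; 5–15 colonies per plate miniprepped and sequenced.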

T47D [2] = assay: Inhibition of PR-B mRNA gene expression in human T47D cells at 100 nM by syber green assay; format: functional
Outline: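 T47D cells in RPMI-1640 with 10% FBS, NEAA, insulin, 37 °C, 5% CO2. Plated two days before transfection without antibiotics. Oligofectamine-mediated duplex RNA transfection at 100 nM final, medium changed at 24 h, harvest five days post-transfection. Total RNA extracted with TRIzol. hPR mRNA quantified by SYBR Green qPCR: 50 °C 2 min, 95 °C 10 min, then 40 cycles of 95 °C 15 s / 60 °C 1 min.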

T47D [3] = assay: Effect of DNA methylation at (-36) CpG site near androgen receptor transcription start site (-13) in human T47D cells by sodium bisulfite sequencing analysis; format: functional, cell-based; outline: as §1
T47D [4] = assay: Inhibition of PR-A gene expression in human T47D cells at 25 nM by syber green assay in presence of 10 nM estradiol; format: functional, cell-based
T47D [5] = assay: Effect of DNA methylation at (-43) CpG site near androgen receptor transcription start site (-13) in human T47D cells by sodium bisulfite sequencing analysis; format: functional, cell-based; outline: as §1
T47D [6] = assay: Effect of DNA methylation at (-126) CpG site near androgen receptor transcription start site (-13) in human T47D cells by sodium bisulfite sequencing analysis; format: functional, cell-based; outline: as §1
T47D [7] = assay: Inhibition of PR-B gene expression in human T47D cells at 25 nM by syber green assay in presence of 10 nM estradiol; format: functional, cell-based
T47D [8] = assay: Effect of DNA methylation at (+1) CpG site near androgen receptor transcription start site (-13) in human T47D cells by sodium bisulfite sequencing analysis; format: functional, cell-based
Outline: (§2)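 T47D cells grown in RPMI-1640 with 10% FBS, 0.5% NEAA, insulin and P/S at 37 °C, 5% CO2. They were plated at 80,000 cells/well 2 days before lipid transfection with 25 nM or 100 nM duplex, with medium changed at 24 h. Cells were harvested 5 days post-transfection. 100 ng bisulfite-treated DNA was PCR-amplified, and products were TA-cloned. 5–15 colonies per plate were sequenced.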

T47D [9] = assay: Effect of DNA methylation at (-124) CpG site near androgen receptor transcription start site (-13) in human T47D cells by sodium bisulfite sequencing analysis; format: functional, cell-based; outline: as §1
T47D [10] = assay: Effect of DNA methylation at (-52) CpG site near androgen receptor transcription start site (-13) in human T47D cells by sodium bisulfite sequencing analysis; format: functional, cell-based; outline: as §1
T47D [11] = assay: Effect of DNA methylation at (+11) CpG site near androgen receptor transcription start site (-13) in human T47D cells by sodium bisulfite sequencing analysis; format: functional, cell-based; outline: as §2
T47D [12] = assay: Effect of DNA methylation at (-132) CpG site near androgen receptor transcription start site (-13) in human T47D cells by sodium bisulfite sequencing analysis; format: functional, cell-based; outline: as §1
T47D [13] = assay: Effect of DNA methylation at (+19) CpG site near androgen receptor transcription start site (-13) in human T47D cells by sodium bisulfite sequencing analysis; format: functional, cell-based; outline: as §2
T47D [14] = assay: Effect of DNA methylation at (-172) CpG site near androgen receptor transcription start site (-13) in human T47D cells by sodium bisulfite sequencing analysis; format: functional, cell-based; outline: as §1
T47D [15] = assay: Inhibition of androgen receptor expression in human T47D cells after 12 days at 100 nM by syber green assay; format: functional, cell-based
Outline: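 AR expression in T47D cells, grown in RPMI-1640 with 10% FBS, NEAA and insulin. Plated antibiotic-free two days before Oligofectamine transfection with 100 nM duplex RNA; medium replaced after 24 h. TRIzol total RNA. SYBR Green real-time PCR: 50 °C 2 min, 95 °C 10 min, 40 cycles of 95 °C 15 s and 60 °C 1 min.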

T47D [16] = assay: Effect of DNA methylation at (-178) CpG site near androgen receptor transcription start site (-13) in human T47D cells by sodium bisulfite sequencing analysis; format: functional, cell-based; outline: as §1
T47D [17] = assay: Effect of DNA methylation at (-122) CpG site near androgen receptor transcription start site (-13) in human T47D cells by sodium bisulfite sequencing analysis; format: functional, cell-based; outline: as §1
T47D [18] = assay: Effect of DNA methylation at (+43) CpG site near androgen receptor transcription start site (-13) in human T47D cells by sodium bisulfite sequencing analysis; format: functional, cell-based; outline: as §1
T47D [19] = assay: Effect of DNA methylation at (-31) CpG site near androgen receptor transcription start site (-13) in human T47D cells by sodium bisulfite sequencing analysis; format: functional, cell-based; outline: as §1
T47D [20] = assay: Inhibition of PR-A mRNA gene expression in human T47D cells at 100 nM by syber green assay; format: functional
Outline: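 T47D cells plated at 80,000/well without antibiotics two days before Oligofectamine transfection with agRNA duplex (25 or 100 nM final); medium changed at 24 h, harvest day 5 unless stated otherwise. TRIzol total RNA; PR mRNA by real-time PCR with SYBR Green: 50 °C 2 min, 95 °C 10 min, 40 cycles 95 °C 15 s/60 °C 1 min.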

T47D [21] = assay: Effect of DNA methylation at (-57) CpG site near androgen receptor transcription start site (-13) in human T47D cells by sodium bisulfite sequencing analysis; format: functional, cell-based; outline: as §1
T47D [22] = assay: Inhibition of PR-A gene expression in human T47D cells harboring inactive DNA methyltransferase-1 at 100 nM by syber green assay; format: functional, cell-based
T47D [23] = assay: Inhibition of PR-B gene expression in human T47D cells harboring inactive DNA methyltransferase-1 at 100 nM by syber green assay; format: functional, cell-based

Cc1cn(CC(=O)N(CCNC(=O)CN(CCNC(=O)CN(CCNC(=O)CN(CCNC(=O)CN(CCNC(=O)CN(CCNC(=O)CN(CCNC(=O)CN(CCNC(=O)CN(CCNC(=O)CN(CCNC(=O)CN(CCNC(=O)CN(CCNC(=O)CN(CCNC(=O)CN(CCNC(=O)CN(CCNC(=O)CN(CCNC(=O)CN(CCNC(=O)CN(CCNC(=O)CN(CCNC(=O)CN(CCNC(=O)CN)C(=O)Cn2ccc(N)nc2=O)C(=O)Cn2ccc(=O)[nH]c2=O)C(=O)Cn2ccc(N)nc2=O)C(=O)Cn2ccc(=O)[nH]c2=O)C(=O)Cn2ccc(N)nc2=O)C(=O)Cn2ccc(N)nc2=O)C(=O)Cn2cnc3c(N)ncnc32)C(=O)Cn2ccc(N)nc2=O)C(=O)Cn2ccc(N)nc2=O)C(=O)Cn2ccc(=O)[nH]c2=O)C(=O)Cn2ccc(N)nc2=O)C(=O)Cn2ccc(N)nc2=O)C(=O)Cn2ccc(N)nc2=O)C(=O)Cn2cnc3c(N)ncnc32)C(=O)Cn2cnc3c(=O)[nH]c(N)nc32)C(=O)Cn2ccc(N)nc2=O)C(=O)Cn2cnc3c(=O)[nH]c(N)nc32)C(=O)Cn2ccc(N)nc2=O)C(=O)Cn2ccc(N)nc2=O)CC(=O)NCCN(CC(=O)NCC(=O)O)C(=O)Cn2cc(C)c(=O)[nH]c2=O)c(=O)[nH]c1=O
Activity (T47D [1]): inactive
inhibition at 0.1 µM (T47D [2]): 100%
Activity (T47D [3]): inactive
inhibition (T47D [4]): Active
Activity (T47D [5]): inactive
Activity (T47D [6]): inactive
inhibition (T47D [7]): Active
Activity (T47D [8]): inactive
Activity (T47D [9]): inactive
Activity (T47D [10]): inactive
Activity (T47D [11]): inactive
Activity (T47D [12]): inactive
Activity (T47D [13]): inactive
Activity (T47D [14]): inactive
inhibition (T47D [15]): Active
Activity (T47D [16]): inactive
Activity (T47D [17]): inactive
Activity (T47D [18]): inactive
Activity (T47D [19]): inactive
inhibition at 0.1 µM (T47D [20]): 100%
Activity (T47D [21]): inactive

Cc1cn([C@H]2C[C@H](OP(=O)(O)OC[C@H]3O[C@@H](n4cc(C)c(=O)[nH]c4=O)C[C@@H]3O)[C@@H](COP(=O)(O)O[C@H]3[C@@H](O)[C@H](n4ccc(N)nc4=O)O[C@@H]3COP(=O)(O)O[C@H]3[C@@H](O)[C@H](n4cnc5c(=O)[nH]c(N)nc54)O[C@@H]3COP(=O)(O)O[C@H]3[C@@H](O)[C@H](n4cnc5c(N)ncnc54)O[C@@H]3COP(=O)(O)O[C@H]3[C@@H](O)[C@H](n4ccc(N)nc4=O)O[C@@H]3COP(=O)(O)O[C@H]3[C@@H](O)[C@H](n4cnc5c(N)ncnc54)O[C@@H]3COP(=O)(O)O[C@H]3[C@@H](O)[C@H](n4ccc(N)nc4=O)O[C@@H]3COP(=O)(O)O[C@H]3[C@@H](O)[C@H](n4ccc(N)nc4=O)O[C@@H]3COP(=O)(O)O[C@H]3C[C@H](n4ccc(=O)[nH]c4=O)O[C@@H]3COP(=O)(O)O[C@H]3[C@@H](O)[C@H](n4cnc5c(=O)[nH]c(N)nc54)O[C@@H]3COP(=O)(O)O[C@H]3[C@@H](O)[C@H](n4cnc5c(N)ncnc54)O[C@@H]3COP(=O)(O)O[C@H]3[C@@H](O)[C@H](n4cnc5c(=O)[nH]c(N)nc54)O[C@@H]3COP(=O)(O)O[C@H]3[C@@H](O)[C@H](n4ccc(N)nc4=O)O[C@@H]3COP(=O)(O)O[C@H]3[C@@H](O)[C@H](n4cnc5c(=O)[nH]c(N)nc54)O[C@@H]3COP(=O)(O)O[C@H]3[C@@H](O)[C@H](n4ccc(N)nc4=O)O[C@@H]3COP(=O)(O)O[C@H]3[C@@H](O)[C@H](n4ccc(=O)[nH]c4=O)O[C@@H]3COP(=O)(O)O[C@H]3[C@@H](O)[C@H](n4ccc(N)nc4=O)O[C@@H]3CO[PH](=O)O[C@H]3[C@@H](O)[C@H](n4ccc(=O)[nH]c4=O)O[C@@H]3COP(=O)(O)O[C@H]3[C@@H](O)[C@H](n4ccc(N)nc4=O)O[C@@H]3COP(=O)(O)O[C@H]3[C@@H](O)[C@H](n4ccc(=O)[nH]c4=O)O[C@@H]3CO)O2)c(=O)[nH]c1=O (some centres not stated)
inhibition at 0.1 µM (T47D [2]): < 20%
inhibition (T47D [4]): Active
inhibition (T47D [7]): Active
inhibition (T47D [22]): Active
inhibition at 0.1 µM (T47D [20]): < 20%
inhibition (T47D [23]): Active
